Here are results for 15 molecules from ChEMBL document CHEMBL3861985, “Discovery of N-(1-(3-(4-phenoxyphenyl)-1,2,4-oxadiazol-5-yl)ethyl)acetamides as novel acetyl-CoA carboxylase 2 (ACC2) inhibitors with peroxisome proliferator-activated receptor α/δ (PPARα/δ) dual agonistic activity” (Bioorg Med Chem, 2016).

Structures are written as SMILES.

In test [1] the target is T1, Acetyl-CoA carboxylase 2 (Homo sapiens, UniProt O00763). The experiment in a line: Inhibition of full length recombinant C-terminal His-tagged human ACC2 expressed in baculovirus infected sf9 cells using acetyl-CoA as substrate after 90 mins by ATP consumption assay. An outline of the steps: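 Recombinant C-terminal His-tagged human ACC2 (50 ng/well) was run in 30 mM HEPES pH 7.5 with 18 mM NaHCO3, 1.0 mg/mL BSA, 0.5 μM ATP, 1 mM DTT, 4 mM MgCl2, 2 mM sodium citrate, 0.5 mM acetyl-CoA and 1% DMSO. Inhibitor ranged 0–100 μM. Enzyme addition started the reaction, then 90 min at 37 °C. Residual ATP was read by luminescence. Triplicates; IC50 from dose–response curves.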
Target sequence in this assay (O00763 whole entry): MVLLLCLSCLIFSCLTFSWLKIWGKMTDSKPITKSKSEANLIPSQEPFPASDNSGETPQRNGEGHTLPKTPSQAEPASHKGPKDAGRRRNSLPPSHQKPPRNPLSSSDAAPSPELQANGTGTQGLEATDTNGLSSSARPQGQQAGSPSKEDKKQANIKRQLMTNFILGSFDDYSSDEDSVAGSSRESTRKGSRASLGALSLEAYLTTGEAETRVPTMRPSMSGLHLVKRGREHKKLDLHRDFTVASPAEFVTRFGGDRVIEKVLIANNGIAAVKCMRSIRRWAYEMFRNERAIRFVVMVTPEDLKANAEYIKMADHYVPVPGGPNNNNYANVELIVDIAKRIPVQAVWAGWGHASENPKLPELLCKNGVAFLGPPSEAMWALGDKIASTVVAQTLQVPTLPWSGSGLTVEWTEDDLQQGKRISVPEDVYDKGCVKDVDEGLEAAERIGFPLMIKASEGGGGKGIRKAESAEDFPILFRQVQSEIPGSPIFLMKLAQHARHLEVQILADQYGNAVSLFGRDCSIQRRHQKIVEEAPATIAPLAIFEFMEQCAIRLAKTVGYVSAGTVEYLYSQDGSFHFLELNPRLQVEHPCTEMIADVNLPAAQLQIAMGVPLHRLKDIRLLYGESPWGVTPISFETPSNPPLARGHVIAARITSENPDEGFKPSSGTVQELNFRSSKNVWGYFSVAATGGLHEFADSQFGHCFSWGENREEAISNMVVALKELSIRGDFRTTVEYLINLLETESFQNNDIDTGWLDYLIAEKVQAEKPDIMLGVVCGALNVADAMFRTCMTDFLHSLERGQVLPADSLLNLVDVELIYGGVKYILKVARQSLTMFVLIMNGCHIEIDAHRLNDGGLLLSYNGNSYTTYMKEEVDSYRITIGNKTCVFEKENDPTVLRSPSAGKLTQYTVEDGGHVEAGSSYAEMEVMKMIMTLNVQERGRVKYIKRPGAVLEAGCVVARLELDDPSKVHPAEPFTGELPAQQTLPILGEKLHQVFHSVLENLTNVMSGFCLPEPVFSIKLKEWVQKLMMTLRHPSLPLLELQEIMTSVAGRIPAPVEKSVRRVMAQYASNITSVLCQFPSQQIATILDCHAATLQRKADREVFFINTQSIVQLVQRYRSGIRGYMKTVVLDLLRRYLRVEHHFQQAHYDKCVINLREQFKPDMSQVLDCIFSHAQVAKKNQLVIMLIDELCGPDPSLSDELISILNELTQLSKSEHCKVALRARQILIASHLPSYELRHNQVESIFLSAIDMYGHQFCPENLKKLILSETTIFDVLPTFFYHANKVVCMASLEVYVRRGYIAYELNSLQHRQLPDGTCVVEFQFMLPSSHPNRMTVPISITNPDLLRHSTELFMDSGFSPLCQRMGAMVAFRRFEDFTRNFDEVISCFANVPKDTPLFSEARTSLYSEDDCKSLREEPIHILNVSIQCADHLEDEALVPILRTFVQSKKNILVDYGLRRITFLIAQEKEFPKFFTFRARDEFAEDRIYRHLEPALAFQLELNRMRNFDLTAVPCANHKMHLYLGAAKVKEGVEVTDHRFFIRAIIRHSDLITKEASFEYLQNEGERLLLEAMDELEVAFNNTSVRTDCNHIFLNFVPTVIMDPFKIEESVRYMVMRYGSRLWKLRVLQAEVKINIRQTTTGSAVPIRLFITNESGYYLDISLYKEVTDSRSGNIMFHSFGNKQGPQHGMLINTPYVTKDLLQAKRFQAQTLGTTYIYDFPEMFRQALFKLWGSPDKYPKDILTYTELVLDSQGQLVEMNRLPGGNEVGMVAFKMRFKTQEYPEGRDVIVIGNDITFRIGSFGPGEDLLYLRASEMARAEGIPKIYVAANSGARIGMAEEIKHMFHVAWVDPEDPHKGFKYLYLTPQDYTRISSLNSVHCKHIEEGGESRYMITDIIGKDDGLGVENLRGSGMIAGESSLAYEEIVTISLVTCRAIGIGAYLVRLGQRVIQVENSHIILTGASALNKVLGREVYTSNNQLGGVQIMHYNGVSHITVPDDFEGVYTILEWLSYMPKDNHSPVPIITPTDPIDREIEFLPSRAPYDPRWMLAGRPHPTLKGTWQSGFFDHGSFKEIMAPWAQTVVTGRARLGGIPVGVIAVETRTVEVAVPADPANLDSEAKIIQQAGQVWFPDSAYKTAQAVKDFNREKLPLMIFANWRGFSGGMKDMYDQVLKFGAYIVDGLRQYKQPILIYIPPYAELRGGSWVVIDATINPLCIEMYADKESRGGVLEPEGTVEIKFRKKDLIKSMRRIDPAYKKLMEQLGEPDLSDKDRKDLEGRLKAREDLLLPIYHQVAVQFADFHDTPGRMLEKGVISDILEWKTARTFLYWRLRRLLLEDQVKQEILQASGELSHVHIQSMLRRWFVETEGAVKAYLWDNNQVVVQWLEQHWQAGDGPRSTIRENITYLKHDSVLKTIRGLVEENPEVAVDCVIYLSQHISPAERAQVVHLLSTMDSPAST

Test [2] has as its target T1, Acetyl-CoA carboxylase 2. The experiment in a line: Inhibition of full length recombinant C-terminal His-tagged human ACC2 expressed in baculovirus infected sf9 cells at 30 uM using acetyl-CoA as substrate after 90 mins by ATP consumption assay relative to N-(4-(4-(4-isopropoxyphenoxy)phenyl)but-3-yn-2-yl)acetamide. An outline of the steps:
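ATP-consumption assay with His-tagged human ACC2 (50 ng/well), 0.5 mM acetyl-CoA, 0.5 μM ATP and bicarbonate/citrate/Mg2+ in HEPES pH 7.5, run 90 min at 37 °C. Residual ATP was measured. Inhibition at 30 μM is expressed as a percentage of the maximum inhibition reached by the reference ACC inhibitor (set to 100%).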
Target sequence in this assay (O00763 whole entry, looked up): as the sequence (O00763 whole entry) above

For test [3], the target named is T2, Peroxisome proliferator-activated receptor delta (Homo sapiens, UniProt Q03181).
T2 sequence (Q03181 whole entry): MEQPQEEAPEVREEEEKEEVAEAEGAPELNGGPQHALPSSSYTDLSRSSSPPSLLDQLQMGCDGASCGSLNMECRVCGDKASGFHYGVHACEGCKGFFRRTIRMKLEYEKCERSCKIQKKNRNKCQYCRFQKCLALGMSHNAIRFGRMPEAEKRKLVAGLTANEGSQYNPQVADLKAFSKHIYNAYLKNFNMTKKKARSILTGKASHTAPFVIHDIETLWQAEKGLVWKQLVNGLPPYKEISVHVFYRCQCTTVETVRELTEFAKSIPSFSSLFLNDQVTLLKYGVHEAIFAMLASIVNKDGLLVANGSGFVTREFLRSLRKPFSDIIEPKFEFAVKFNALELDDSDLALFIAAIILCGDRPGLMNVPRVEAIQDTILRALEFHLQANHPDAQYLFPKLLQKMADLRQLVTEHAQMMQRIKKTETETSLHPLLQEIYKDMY
Nature of the test: Agonist activity at GAL4-tagged human PPARdelta ligand binding domain chimeric receptor expressed in HEK293 cells after 24 hrs by luciferase reporter gene assay. Format: cell-based.

In test [4] the target is T3, Peroxisome proliferator-activated receptor alpha (Homo sapiens, UniProt Q07869).
T3 sequence (Q07869 whole entry): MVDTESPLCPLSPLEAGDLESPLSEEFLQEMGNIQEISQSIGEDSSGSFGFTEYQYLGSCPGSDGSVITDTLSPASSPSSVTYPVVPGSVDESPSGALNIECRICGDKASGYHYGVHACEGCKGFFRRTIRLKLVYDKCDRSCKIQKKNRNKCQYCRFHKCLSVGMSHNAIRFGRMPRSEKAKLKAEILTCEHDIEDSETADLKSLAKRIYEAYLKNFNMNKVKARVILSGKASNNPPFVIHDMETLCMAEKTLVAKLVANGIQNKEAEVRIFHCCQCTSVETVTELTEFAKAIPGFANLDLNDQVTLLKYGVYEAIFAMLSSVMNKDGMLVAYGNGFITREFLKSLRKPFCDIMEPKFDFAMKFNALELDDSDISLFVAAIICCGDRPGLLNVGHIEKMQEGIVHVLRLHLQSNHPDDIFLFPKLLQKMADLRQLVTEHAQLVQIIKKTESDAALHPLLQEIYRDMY
Nature of the test: Agonist activity at GAL4-tagged human PPARalpha ligand binding domain chimeric receptor expressed in HEK293 cells after 24 hrs by luciferase reporter gene assay. It counts as cell-based. An outline of the steps:
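HEK293 cells seeded at 20% confluence the day before. They were co-transfected by calcium phosphate with a CMX-GAL4N-hPPARα, γ or δ LBD plasmid (30 ng), TK-MH100x4-Luc reporter (100 ng) and CMX-β-galactosidase (10 ng). After 24 h, compound was added for 24 h (final 0.5% DMSO). Luciferase was read and normalized to β-galactosidase (2-nitrophenyl-β-D-galactopyranoside, A405). Triplicates; EC50 taken from dose–response curves.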

Test [5] addresses T4, Peroxisome proliferator-activated receptor alpha (Homo sapiens) (UniProt Q07869).
T4 sequence (whole entry): T3 sequence (Q07869 whole entry)
The experiment in a line: Agonist activity at GAL4-tagged human PPARalpha ligand binding domain chimeric receptor expressed in HEK293 cells after 24 hrs by luciferase reporter gene assay relative to GW7647. It counts as cell-based.

Test [6] has as its target T5, Peroxisome proliferator-activated receptor delta (Homo sapiens) (UniProt Q03181).
T5 sequence (whole entry): T2 sequence (Q03181 whole entry)
Nature of the test: Agonist activity at GAL4-tagged human PPARdelta ligand binding domain chimeric receptor expressed in HEK293 cells after 24 hrs by luciferase reporter gene assay relative to GW501516. Format: cell-based.

For the molecule `CC(=O)N[C@@H](C)c1nc(-c2ccc(Oc3ccc(Oc4ccccc4)cc3)cc2)no1`, the IC50 in test [1] was found to be 16 nM. Moreover, in test [2], the Imax is 86%.

In the case of `CC(=O)N[C@H](C)c1nc(-c2ccc(Oc3ccccc3)cc2)no1`, in test [2], the Imax is 37%.

Take `CC(=O)NC(C)C#Cc1ccc(Oc2ccc(OC(C)C)cc2)cc1` (configuration not stated): in test [1], the IC50 is 11 nM.

For `CCCCCCOc1ccc(Oc2ccc(-c3noc(C(C)NC(C)=O)n3)cc2)cc1` (configuration not stated), the IC50 in test [1] was 260 nM. In test [2], the Imax was 93%.

Take `CC(=O)N[C@@H](C)c1nc(-c2ccc(Oc3ccccc3)cc2)no1`: in test [1], the IC50 is 220 nM. For the same molecule, the Imax in test [2] was found to be 65%. For the same molecule, the figures for the EC50 in test [3] and in test [4] were 290 nM and 150 nM, respectively.

On to `CC(=O)NC(C)c1nc(-c2ccc(Oc3ccccc3)cc2)no1` (racemic), for which the concentration for half-maximal inhibition (IC50) in test [1] came out at 290 nM. The Imax in test [2] stood at 45%. For the same molecule, the EC50 in test [3] and in test [4] was 320 nM in each case.

Take `CC(=O)N[C@H](C)c1nc(-c2ccc(Oc3ccc(Oc4ccccc4)cc3)cc2)no1`: the IC50 in test [1] came to 7500 nM. Moreover, the Imax in test [2] was 67%.

For the molecule `CC(=O)NC(C)c1nc(-c2ccc(Oc3ccc(OC(C)C)cc3)cc2)no1` (configuration not stated), the IC50 in test [1] amounted to 100 nM. For the same molecule, in test [2], the Imax was 74%.

Turning to `CCOc1ccc(Oc2ccc(-c3noc(C(C)NC(C)=O)n3)cc2)cc1` (configuration not stated), in test [1], the IC50 was determined as 420 nM. Besides, the Imax in test [2] is 35%. The results for the EC50 in test [3] and in test [4] were 370 nM and 330 nM, respectively.

For `CC(=O)NCc1nc(-c2ccc(Oc3ccc(OC(C)C)cc3)cc2)no1`, in test [1], the IC50 was 1100 nM. Besides, the Imax in test [2] amounted to 83%.

With `CC(=O)NCc1nc(-c2ccc(Oc3ccc(O)cc3)cc2)no1`, the Imax in test [2] was 3%.

Regarding `CC(=O)NC(C)c1nc(-c2ccc(Oc3ccc(Oc4ccccc4)cc3)cc2)no1` (racemic), in test [1], the IC50 was determined as 48 nM. In addition, in test [2], the Imax came out at 76%.

With `CCCOc1ccc(Oc2ccc(-c3noc(C(C)NC(C)=O)n3)cc2)cc1` (configuration not stated), in test [1], the IC50 amounted to 610 nM. Moreover, in test [2], the Imax was determined as 88%.

As for `CC(=O)NC(C)c1nc(-c2ccc(Oc3ccc(O)cc3)cc2)no1` (configuration not stated), the Imax in test [2] came to 24%. The EC50 in test [3] and in test [4] was 1000 nM throughout. The Emax was 13 to 33% in test [5] and 2 to 9% in test [6].

On to `COc1ccc(Oc2ccc(-c3noc(C(C)NC(C)=O)n3)cc2)cc1` (configuration not stated), for which the Imax in test [2] is 17%. For the same molecule, the EC50 in test [3] came out at 390 nM; in test [4], 210 nM.
